According to the RNAGym collection of RNA variant scans (doi:10.1126/science.aae0568):
Variants at the floor of the assay were thinned out.

B1: tRNA (parent)
chain: GUUCCGUUGGCGUAAUGGUAACGCGUCUCCCUCCUAAGGAGAAGACUGCGGGUUCGAGUCCCGUACGGAACG

Variants of: B1
Assay: yeast fitness relative to wild type (ratio to wild type); higher = fitter; tRNA-Arg(CCU), competitive growth, 37 C, YPD
Procedure, shortened: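 Start and end populations of a pooled competition were compared by 100-nucleotide paired-end sequencing of gene amplicons. The Saccharomyces cerevisiae strains carried tRNA-Arg(CCU) gene variants at the native genomic locus, synthesised with a 3% per-site mutation rate at 69 sites, and competed in YPD at 37°C for 24 hours in six parallel replicates. Darwinian fitness relative to wild type was based on the change in genotype frequencies. Genotypes required ≥ 100 starting reads, and estimates < 0.5 were set to 0.5.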

Row | Variant | yeast fitness
1 | U8C C31G G50A | 0.615
2 | U8C C62U | 0.881
3 | U8G A20G A37G G44A A65C | ≤ 0.5
4 | U8C U16C A20U C30U G39C A45G A69C | ≤ 0.5
5 | U8C G23A C34A A42U C46A C55G A65G | ≤ 0.5
6 | U8G C34A | ≤ 0.5
7 | U8G C33A A37U G38C | 0.529
8 | U8C G44C G48A G51A | 0.674
9 | U8G A21U C27G C49U | 0.687
10 | U8G A65C | 0.733
11 | U8G G12C C55A | ≤ 0.5
12 | U8G U19C C46A | 0.853
13 | U8C G56A A69C | 0.836
14 | U8C U19A A37G | 0.559
15 | U8G C11A C27U A37G G39C C49G | ≤ 0.5
16 | U8C U19C A57U | ≤ 0.5
17 | U8G A21C C46U | 0.554
18 | U8C C31U C49U U54C | ≤ 0.5
19 | U8C U16C U59A | ≤ 0.5
20 | U8G C31U C33G U47A G50U | 0.608
21 | U8G A21G | 0.582
22 | U8C G12A A21U A70U | ≤ 0.5
23 | U8G G12A A21C U26C C60U | ≤ 0.5
24 | U8G C33A A37U G38C A70C | ≤ 0.5

Row | Variant | yeast fitness
25 | U8G G52C G67A | ≤ 0.5
26 | U8C G44C C46A | 0.769
27 | U8C G25A C29G C31A C62U | ≤ 0.5
28 | U8C U28C | 0.834
29 | U8C U19C U54A | 0.542
30 | U8G G18C A37G A40G C55G C66A | ≤ 0.5
31 | U8C U13G | 0.841
32 | U8C U13A | 0.809
33 | U8C G10A C22G | ≤ 0.5
34 | U8C U32A A40U G41C C46A G52A | ≤ 0.5
35 | U8G A20C C49G G50A G56C | ≤ 0.5
36 | U8C U16C A70U | 0.577
37 | U8G G38A | 0.57
38 | U8G G50C U64G | 0.56
39 | U8G C11U C24U A37U C66A | ≤ 0.5
40 | U8C U16C G67U | 0.576
41 | U8G A42U A69C | 0.509
42 | U8G C27U C31U C33A G67C | ≤ 0.5
43 | U8G G17A A20C C22G C29G C34G | 0.549
44 | U8C U26C | 0.837
45 | U8C U26G | 0.959
46 | U8G A57G C60A | ≤ 0.5
47 | U8C G23C C29G A36G A45U | ≤ 0.5
48 | U8C G9A C22G U32G C49G | ≤ 0.5

Row | Variant | yeast fitness
49 | U8C C49A | 0.704
50 | U8C C49U | 0.903
51 | U8C U16A C33G G41C G56C G58A G63C A65U | ≤ 0.5
52 | U8G A43U C49U C55U | ≤ 0.5
53 | U8G C46G A57U | ≤ 0.5
54 | U8G G12A G50C G52C C55U | 0.618
55 | U8C G23A A57C | 0.661
56 | U8C G10A U19C G41A U47C | 0.537
57 | U8C G50C C55A C60A | ≤ 0.5
58 | U8G U13G A37U G63C | ≤ 0.5
59 | U8C G50A C66A | ≤ 0.5
60 | U8G A20C U35C C49A C62A | ≤ 0.5
61 | U8C G9A U59A A70G | ≤ 0.5
62 | U8G G38C G67U | 0.529
63 | U8G C27A C31A C33G | ≤ 0.5
64 | U8G G12A G44A | 0.566
65 | U8G C66U | 0.668
66 | U8G C22U G51C G58A | ≤ 0.5
67 | U8C U19A A40C G44C G48C | ≤ 0.5
68 | U8G G9C C33A G68A | ≤ 0.5
69 | U8C G9A G10A G23C C29U A36C C49G A70U | 0.534
70 | U8C C60U | 0.832
71 | U8C C60G | 0.705
72 | U8C G18C A21C G63A | 0.587

Row | Variant | yeast fitness
73 | U8G G39C U59G C66U | ≤ 0.5
74 | U8G C22U A43G | ≤ 0.5
75 | U8C G44A G48A C49A U59A | 0.524
76 | U8C U13C A14C C30U A42G G50C C55U | 0.671
77 | U8C G9U C29A C34G A36G A40C U47A U64C | ≤ 0.5
78 | U8C G10A C11G G12C C29G | ≤ 0.5
79 | U8G U19A C22A C66U | ≤ 0.5
80 | U8C U26A A40U | 0.613
81 | U8G A20U G44C A57G | ≤ 0.5
82 | U8G G9A U19G U53C C60A | ≤ 0.5
83 | U8C G9A | 0.894
84 | U8C G9C | 0.695
85 | U8G A36U | 0.515
86 | U8C G48C | 0.843
87 | U8C G9A U13A A15G A37U C46U G68A | ≤ 0.5
88 | U8C G18A C24A A37G A57G A69G | ≤ 0.5
89 | U8G U26A G68C | ≤ 0.5
90 | U8C G12C U26G | ≤ 0.5
91 | U8C G12A G25A | 0.734
92 | U8C G17C C31A G68A | ≤ 0.5
93 | U8G A70C | 0.633
94 | U8C G9A A40C | 0.672
95 | U8G G38A G67A A69U | ≤ 0.5
96 | U8C G9A G17C G56C | 0.532

Row | Variant | yeast fitness
97 | U8C U53A U64C | ≤ 0.5
98 | U8G U16A G18C C22G | ≤ 0.5
99 | U8G A37G C55U | ≤ 0.5
100 | U8C U16C U53G G56C C60A | ≤ 0.5
101 | U8C G25C G38A G58A C60U | ≤ 0.5
102 | U8G C24A U35G C46G U53C U54G | ≤ 0.5
103 | U8G A14G A43C | ≤ 0.5
104 | U8C U16A U19A C22U | 0.536
105 | U8C C34A A45C | ≤ 0.5
106 | U8C G44A U53C A70U | ≤ 0.5
107 | U8G A43U | 0.66
108 | U8C G18A C27U | 0.531
109 | U8G G9U C30A | ≤ 0.5
110 | U8G A14U G18A G50A A57U A70G | ≤ 0.5
111 | U8C C31G G48A U54C | ≤ 0.5
112 | U8G A14G C46U C55A C66U | ≤ 0.5
113 | U8C U47C | 0.913
114 | U8C G10A A40G A65G G67A | ≤ 0.5
115 | U8C C49A G51U U59G C62A | ≤ 0.5
116 | U8C G12A C62A | ≤ 0.5
117 | U8C G68U A69C | ≤ 0.5
118 | U8G A14U G50A A57U G68C | ≤ 0.5
119 | U8C U13G C22U C49A A69C | ≤ 0.5
120 | U8G G12A G38A A69U | ≤ 0.5

Row | Variant | yeast fitness
121 | U8C G23C C29G A45U | ≤ 0.5
122 | U8C U16A | 0.934
123 | U8C G39C U47C U59C | ≤ 0.5
124 | U8G G52A A70U | ≤ 0.5
125 | U8G A20C A43U G67A | ≤ 0.5
126 | U8C G9C U13A G25A A40C A57C C61A G67A | ≤ 0.5
127 | U8C U16C C33U A43U C49G G50C C61U C66U | ≤ 0.5
128 | U8G C46G | 0.593
129 | U8G A37C U64A A70C | ≤ 0.5
130 | U8C G25C C49A | 0.515
131 | U8C G23C U26C C29G A45U | ≤ 0.5
132 | U8C G17A A40U G48A | ≤ 0.5
133 | U8C G9A U13C A20C | 0.541
134 | U8G G10A C60U | 0.585
135 | U8G A14G G18A U47A C62G | ≤ 0.5
136 | U8G U26A | 0.605
137 | U8G C11G U32A G67C | ≤ 0.5
138 | U8G G25C A36G G48A C60A | ≤ 0.5
139 | U8C G25A A37G A40G | ≤ 0.5
140 | U8C G23A C29U A45U | 0.632
141 | U8C U59A | 0.721
142 | U8C U59G | 0.901
143 | U8C G12C G63C | 0.577
144 | U8C G68C | 0.958

Row | Variant | yeast fitness
145 | U8C G68U | 0.857
146 | U8C C33G A43C C66A | ≤ 0.5
147 | U8G A14G C33U | ≤ 0.5
148 | U8G A36C U53C A69G | ≤ 0.5
149 | U8G C11G U32A A70C | 0.599
150 | U8G G17A A20C C22G C29G C34G C60U C62U A69G | ≤ 0.5
151 | U8G U16A C34A A36C U64C C66A | ≤ 0.5
152 | U8G C22A C27U A40U | ≤ 0.5
153 | U8C G10A U16A A65G | 0.605
154 | U8C G18C C33U A65C A69C | 0.549
155 | U8C G10A U19C C34A C46U A65C | ≤ 0.5
156 | U8G G18C C49U G58A G67A | ≤ 0.5
157 | U8G G18C A37G A40G G63C | 0.506
158 | U8G A21G C29U C30A U32C | ≤ 0.5
159 | U8C G18A U35C U47C G50C | ≤ 0.5
160 | U8G C49G A57U | ≤ 0.5
161 | U8C G10C A21U G23C G56A C61A A65G | ≤ 0.5
162 | U8C U28A C29G A57C G67A | ≤ 0.5
163 | U8C U16G G25A A70G | ≤ 0.5
164 | U8G C27U C30A A43C C60U | ≤ 0.5
165 | U8C G10A C29G G56C | ≤ 0.5
166 | U8C G17A U54A G56C | ≤ 0.5
167 | U8C G10C | 0.639
